Measurements from ChEMBL document CHEMBL2086351, “Α-aryl-N-alkyl nitrones, as potential agents for stroke treatment: synthesis, theoretical calculations, antioxidant, anti-inflammatory, neuroprotective, and brain-blood barrier permeability properties” (J Med Chem, 2012).

How the values were obtained:
[1] = Antioxidant activity assessed as superoxide anion radical scavenging activity at 0.1 mM after 10 mins by tetrazolium dye assay; format: functional
Outline: (§1)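 Tested in vitro at 0.1 mM. The hydroxyl radical line measures competition with DMSO for hydroxyl radicals. Superoxide was generated at pH 7.4 and read as nitroblue tetrazolium reduction to formazan at 560 nm. LOX inhibition was measured by UV absorbance enzyme assay with plant lipoxygenase.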

[2] = Neuroprotective activity in Sprague-Dawley rat primary cortical neurons assessed as reversal of oxygen-glucose deprivation-induced neuronal damage at 1 uM by treated 4 hrs after OGD challenge measured after 24 hrs MTT assay relative to control; format: functional, cell-based; conditions: Cerebral cortex neuron
Outline: (§2)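 Primary cerebral cortex neurons, cultured 6–8 days, underwent 4 h oxygen–glucose deprivation. Compounds (0.1 μM–10 mM range) were added at the start of a 24 h reperfusion. Viability was read by MTT with untreated control as 100%. Neuroprotection = % recovery from the reperfusion-only value (0%) to control (100%). Three to five independent experiments; mean ± SEM.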

[3] = target: Lipoxygenase (Glycine max) (UniProt Q39829); assay: Inhibition of soybean lipoxygenase assessed as conversion of sodium linoleate to 13-hydroperoxylinoleic acid at 0.1 mM by competitive inhibition assay; outline: as §1
[4] = Antioxidant activity assessed as Fe3+/ascorbic acid-induced hydroxyl radical scavenging activity at 0.1 mM after 30 mins; format: functional; outline: as §1
Mus musculus = assay: Neuroprotective activity in NMRI mouse assessed as protection against tert-butyl hydroperoxide-mediated lethality at 150 mg/kg, ip administered 30 mins before t-BHP challenge measured after 1 to 24 hrs; format: functional; conditions: route intraperitoneal
[5] = Permeability of the compound at pH 7.4 by PAMPA; format: ADME; conditions: read-out: permeability
Outline: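 PAMPA-BBB method of Di et al. (passive blood–brain barrier permeation). Effective permeability is reported as Pe in 10−6 cm s−1.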

[6] = Neuroprotective activity in Sprague-Dawley rat primary cortical neurons assessed as reversal of oxygen-glucose deprivation-induced neuronal damage at 250 uM by treated 4 hrs after OGD challenge measured after 24 hrs by LDH release assay relative to control; format: functional, Cerebral cortex neuron
Outline: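 Primary cortical neurons, cultured 6–8 days, underwent 4 h oxygen–glucose deprivation followed by 24 h reperfusion. Compounds (1–250 μM) were added at reperfusion. Necrotic death was read as LDH release, normalized to untreated reperfusion cells as 100%. Four independent experiments; mean ± SEM; one-way ANOVA with Holm–Sidak post test.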

[7] = Neuroprotective activity in Sprague-Dawley rat primary cortical neurons assessed as reversal of oxygen-glucose deprivation-induced neuronal damage at 250 uM by treated 4 hrs after OGD challenge measured after 24 hrs MTT assay relative to control; format: functional, cell-based; conditions: Cerebral cortex neuron; outline: as §2
[8] = test system: Radical scavenging activity; assay: Antioxidant activity assessed as DPPH radical scavenging activity at 0.5 mM after 2 hrs by spectrophotometric analysis; format: functional
Outline: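 DPPH radical test, measuring initial absorbance and absorbance after reaction spectrophotometrically.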

[9] = Antioxidant activity against AAPH-induced lipid peroxidation assessed as induction time of inhibition at 0.1 mM; format: functional
[10] = Neuroprotective activity in Sprague-Dawley rat primary cortical neurons assessed as reversal of oxygen-glucose deprivation-induced neuronal damage at 100 uM by treated 4 hrs after OGD challenge measured after 24 hrs MTT assay relative to control; format: functional, cell-based; conditions: Cerebral cortex neuron; outline: as §2

Question: What does the source list for CC(C)(C)/[N+]([O-])=C/c1cccc(C(F)(F)F)c1?
Answer: Activity [1]: 29%; Activity [2]: 71.2%; inhibition [3]: 65%; Activity [4]: 60%; Activity (Mus musculus): 12%; Papp [5]: 27 ×10⁻⁶ cm/s; Activity [6]: 70.08%; Activity [7]: 81.2%; Activity [8]: 0.9%; TIME [9]: 0 h; Activity [10]: 101%
